Active and inactive are the calls of the source. The calls are words filed in the database; no cut-off is given here.
Key:
[1] = molecular target: T1, Serotonin (5-HT) receptor (Rattus norvegicus) (UniProt P35563+P35365+P32305+P31388+Q9JJ16+P28564+P30994+Q62758+P08909+P14842+P30940+P35364+P19327+P28565); test: (§1) Ability to elicit head twitches in rats (a serotonin mimetic response); format: functional; set-up: concentration or dose not given beside the values
How it was run: (§2)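 Female Sprague-Dawley rats (150-250 g), compound given ip in 1% methylcellulose vehicle, dose as base weight; quantal scoring of rats showing at least one head twitch during a 2-min observation beginning 30 min after dosing; usually six rats per dose level; vehicle controls run.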

[2] = molecular target: T1, Serotonin (5-HT) receptor (Rattus norvegicus); test: as §1; format: functional; set-up: concentration or dose not given beside the values; how it was run: as §2; remark: listed apart in the source
[3] = molecular target: Sodium-dependent serotonin transporter (Rattus norvegicus) (UniProt P31652); test: (§3) Serotonin neuronal reuptake blocking activity was determined by the antagonism of the head twitch response induced by treatment of rats; format: functional; set-up: concentration or dose not given beside the values
Chain of Sodium-dependent serotonin transporter (Rattus norvegicus) (P31652 whole entry): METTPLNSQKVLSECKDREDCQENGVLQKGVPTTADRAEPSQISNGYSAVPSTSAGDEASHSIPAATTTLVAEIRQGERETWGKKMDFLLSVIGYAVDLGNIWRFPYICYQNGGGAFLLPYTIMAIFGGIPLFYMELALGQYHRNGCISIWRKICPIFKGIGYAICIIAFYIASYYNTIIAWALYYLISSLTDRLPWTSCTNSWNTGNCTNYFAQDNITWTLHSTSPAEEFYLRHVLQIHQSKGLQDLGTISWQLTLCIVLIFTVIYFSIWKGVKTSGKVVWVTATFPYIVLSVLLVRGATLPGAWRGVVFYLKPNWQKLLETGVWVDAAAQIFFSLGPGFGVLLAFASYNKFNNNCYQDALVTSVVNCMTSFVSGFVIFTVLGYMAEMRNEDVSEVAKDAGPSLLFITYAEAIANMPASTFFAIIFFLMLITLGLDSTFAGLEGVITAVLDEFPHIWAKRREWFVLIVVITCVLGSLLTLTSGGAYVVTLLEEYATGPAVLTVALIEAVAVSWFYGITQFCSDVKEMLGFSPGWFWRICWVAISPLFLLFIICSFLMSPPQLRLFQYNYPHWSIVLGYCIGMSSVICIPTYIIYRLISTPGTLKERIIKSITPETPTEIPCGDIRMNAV
How it was run: (§4)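 Female Sprague-Dawley rats (150-250 g) dosed ip with compound (1% methylcellulose vehicle, dose as base weight), then p-chloromethamphetamine 6.0 mg/kg ip 1 h later; head twitches observed 30 min after PCMA; scored as rats not twitching; usually six rats per dose; ED50 = dose antagonizing PCMA head twitch in 50% of animals, with 95% confidence limits.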

[4] = molecular target: T1, Serotonin (5-HT) receptor (Rattus norvegicus); test: as §1; format: functional; set-up: concentration or dose not given beside the values; how it was run: as §2; remark: listed apart in the source
[5] = molecular target: Sodium-dependent serotonin transporter (Rattus norvegicus) (UniProt P31652); test: as §3; format: functional; set-up: concentration or dose not given beside the values; how it was run: as §4; remark: listed apart in the source
[6] = molecular target: Sodium-dependent serotonin transporter (Rattus norvegicus) (UniProt P31652); test: Serotonin neuronal reuptake blocking activity was determined by the antagonism of the head twitch response induced in rats; format: functional; set-up: concentration or dose not given beside the values; how it was run: as §4
Rattus norvegicus [7] = organism: Rattus norvegicus; test: ED50 value expresses the inhibition of serotonin reuptake in rat.; format: functional; how it was run: as §4
Rattus norvegicus [8] = test: Serotonin neuronal reuptake blocking activity was determined by the antagonism of the head twitch response induced in rats with p-chloromethamphetamine (PCMA) after 40 mg/kg of ip administration; Animals succumbed; format: functional, organism-based; set-up: dose 40 mg/kg; how it was run: as §4
Rattus norvegicus [9] = test: Ability to elicit head twitches in rats a response characteristic of a serotonin mimetic action in the central nervous system after 40 mg/kg of ip administration; Animals succumbed; format: functional, organism-based; set-up: dose 40 mg/kg; how it was run: as §2
Rattus norvegicus [10] = test: Serotonin neuronal reuptake blocking activity was determined by the antagonism of the head twitch response induced in rats with p-chloromethamphetamine (PCMA) after 9 mg/kg of ip administration; format: functional; conditions: route intraperitoneal; how it was run: as §4
Rattus norvegicus [11] = test: Ability to elicit head twitches in rats a response characteristic of a serotonin mimetic action in the central nervous system was measured after 3 mg/kg of ip administration; format: functional; conditions: route intraperitoneal; how it was run: as §2
Rattus norvegicus [12] = test: Serotonin neuronal reuptake blocking activity was determined by the antagonism of the head twitch response induced by treatment of rats with p-chloromethamphetamine (PCMA) after 3 mg/kg of ip administration; format: functional; conditions: route intraperitoneal; how it was run: as §4
Rattus norvegicus [13] = test: Ability to elicit head twitches in rats a response characteristic of a serotonin mimetic action in the central nervous system after 9 mg/kg of ip administration; format: functional; conditions: route intraperitoneal; how it was run: as §2
Rattus norvegicus [14] = test: Serotonin neuronal reuptake blocking activity was determined by the antagonism of the head twitch response induced by treatment of rats with p-chloromethamphetamine (PCMA) after 1 mg/kg of ip administration; format: functional; conditions: route intraperitoneal; how it was run: as §4
Rattus norvegicus [15] = test: Ability to elicit head twitches in rats a response characteristic of a serotonin mimetic action in the central nervous system was measured after 1 mg/kg of ip administration; format: functional; conditions: route intraperitoneal; how it was run: as §2
Rattus norvegicus [16] = test: Ability to elicit head twitches in rats a response characteristic of a serotonin mimetic action in the central nervous system was measured after 1.2 mg/kg of ip administration; format: functional; conditions: route intraperitoneal; how it was run: as §2
Rattus norvegicus [17] = test: Ability to elicit head twitches in rats a response characteristic of a serotonin mimetic action in the central nervous system after 20 mg/kg of ip administration; format: functional; conditions: route intraperitoneal; how it was run: as §2
Rattus norvegicus [18] = test: Ability to elicit head twitches in rats a response characteristic of a serotonin mimetic action in the central nervous system was measured after 5 mg/kg of ip administration; format: functional; conditions: route intraperitoneal; how it was run: as §2
Rattus norvegicus [19] = test: Serotonin neuronal reuptake blocking activity was determined by the antagonism of the head twitch response induced by treatment of rats with p-chloromethamphetamine (PCMA) after 1.0 mg/kg of ip administration; format: functional; conditions: route intraperitoneal; how it was run: as §4
Rattus norvegicus [20] = test: Ability to elicit head twitches in rats a response characteristic of a serotonin mimetic action in the central nervous system was measured after 1.0 mg/kg of ip administration; format: functional; conditions: route intraperitoneal; how it was run: as §2

[O-][n+]1cc(N2CCNCC2)nc2ccccc21
Activity [1]: 6 | Activity [2]: 6

CN(C)CCn1c(=O)c(N2CCNCC2)nc2ccccc21
PCMA antagonism [3]: 0 | Activity [4]: 1 | PCMA antagonism [5]: 2 | PCMA antagonism [6]: 0 | Activity [1]: 0 | Activity [2]: 1

Cl.Clc1ccc2nc(N3CCNCC3)cnc2c1
PCMA antagonism [3]: 6 | ED50 (Rattus norvegicus [7]; Rattus norvegicus): 0.5 mg/kg | Activity [4]: 2 | PCMA antagonism [5]: 4 | PCMA antagonism [6]: 6 | Activity [1]: 0 | Activity [2]: 1

c1ccc2nc(N3CCNCC3)cnc2c1
PCMA antagonism [3]: 2 | PCMA antagonism (Rattus norvegicus [8]): Active | Activity (Rattus norvegicus [9]): Active | PCMA antagonism [5]: 2 | Activity [1]: 12 | Activity [2]: 9

Clc1cc2ncc(N3CCNCC3)nc2cc1Cl
PCMA antagonism [3]: 4 | Activity [4]: 1 | PCMA antagonism [5]: 1 | PCMA antagonism [6]: 3 | Activity [1]: 2 | Activity [2]: 0

CN1CCN(c2nc3ccccc3nc2O)CC1
PCMA antagonism [3]: 0 | Activity [4]: 6 | PCMA antagonism [5]: 1 | PCMA antagonism [6]: 0 | Activity [1]: 0 | Activity [2]: 0

Fc1cccc2ncc(N3CCNCC3)nc12
PCMA antagonism [3]: 1 | PCMA antagonism (Rattus norvegicus [8]): Active | Activity (Rattus norvegicus [9]): Active | PCMA antagonism [5]: 0 | Activity [1]: 6 | Activity [2]: 1

O=C1CN(c2cnc3ccccc3n2)CCN1
Activity [4]: 3 | Activity [1]: 0 | Activity [2]: 0

COc1cccc2nc(N3CCNCC3)cnc12
PCMA antagonism [3]: 1 | Activity [4]: 3 | PCMA antagonism [5]: 0 | PCMA antagonism [6]: 2 | Activity [1]: 2 | Activity [2]: 1

Cc1cccc2nc(N3CCNCC3)cnc12.Cl
PCMA antagonism (Rattus norvegicus [10]): 1 | Activity (Rattus norvegicus [11]): 4 | PCMA antagonism (Rattus norvegicus [12]): 1 | Activity (Rattus norvegicus [13]): 5 | PCMA antagonism (Rattus norvegicus [14]): 0 | Activity (Rattus norvegicus [15]): 0

CN(C)CCCN1c2ccccc2CCc2ccc(Cl)cc21 [CLOMIPRAMINE]
ED50 (Rattus norvegicus [7]): 2 mg/kg

Fc1cccc2nc(N3CCNCC3)cnc12
Activity [1]: 6 | Activity [2]: 6

Cl.Clc1nc2ccccc2nc1N1CCNCC1
Activity (Rattus norvegicus [16]): 2 | Activity (Rattus norvegicus [17]): 1 | Activity (Rattus norvegicus [18]): 3

COc1ccc2nc(N3CCNCC3)cnc2c1
PCMA antagonism [3]: 5 | Activity (Rattus norvegicus [9]): Active | PCMA antagonism [5]: 3 | Activity [1]: 1 | Activity [2]: 1

Oc1ccc2nc(N3CCNCC3)cnc2c1
PCMA antagonism [3]: 0 | Activity [4]: 1 | PCMA antagonism [6]: 2 | Activity [1]: 0 | Activity [2]: 0

Cn1c(=O)c(N2CCNCC2)nc2ccccc21
PCMA antagonism (Rattus norvegicus [10]): 0 | PCMA antagonism (Rattus norvegicus [19]): 1 | Activity (Rattus norvegicus [11]): 3 | PCMA antagonism (Rattus norvegicus [12]): 2 | Activity (Rattus norvegicus [13]): 5 | Activity (Rattus norvegicus [20]): 1

Source: ChEMBL document CHEMBL1121884, “Piperazinylquinoxalines with central serotoninmimetic activity” (1981)
